High-throughput results from PubChem BioAssay.
These entries were drawn from the full list.
Apaf-1 act – activators of human Apaf-1 apoptosome, primary screen, biochemical, DEVD-Rh110 fluorescence, uHTS; Apaf-1 apoptosome caspase-3 activation; hits give low values; activity change, negative = activation, % at 20 µM; AID 489031, 2010; Apoptotic protease-activating factor 1 (Homo sapiens), O14727; actives 0.31% (n = 330,000);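 active = activity change at or below -40% at 20 µM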
Target sequence (O14727 whole entry, looked up): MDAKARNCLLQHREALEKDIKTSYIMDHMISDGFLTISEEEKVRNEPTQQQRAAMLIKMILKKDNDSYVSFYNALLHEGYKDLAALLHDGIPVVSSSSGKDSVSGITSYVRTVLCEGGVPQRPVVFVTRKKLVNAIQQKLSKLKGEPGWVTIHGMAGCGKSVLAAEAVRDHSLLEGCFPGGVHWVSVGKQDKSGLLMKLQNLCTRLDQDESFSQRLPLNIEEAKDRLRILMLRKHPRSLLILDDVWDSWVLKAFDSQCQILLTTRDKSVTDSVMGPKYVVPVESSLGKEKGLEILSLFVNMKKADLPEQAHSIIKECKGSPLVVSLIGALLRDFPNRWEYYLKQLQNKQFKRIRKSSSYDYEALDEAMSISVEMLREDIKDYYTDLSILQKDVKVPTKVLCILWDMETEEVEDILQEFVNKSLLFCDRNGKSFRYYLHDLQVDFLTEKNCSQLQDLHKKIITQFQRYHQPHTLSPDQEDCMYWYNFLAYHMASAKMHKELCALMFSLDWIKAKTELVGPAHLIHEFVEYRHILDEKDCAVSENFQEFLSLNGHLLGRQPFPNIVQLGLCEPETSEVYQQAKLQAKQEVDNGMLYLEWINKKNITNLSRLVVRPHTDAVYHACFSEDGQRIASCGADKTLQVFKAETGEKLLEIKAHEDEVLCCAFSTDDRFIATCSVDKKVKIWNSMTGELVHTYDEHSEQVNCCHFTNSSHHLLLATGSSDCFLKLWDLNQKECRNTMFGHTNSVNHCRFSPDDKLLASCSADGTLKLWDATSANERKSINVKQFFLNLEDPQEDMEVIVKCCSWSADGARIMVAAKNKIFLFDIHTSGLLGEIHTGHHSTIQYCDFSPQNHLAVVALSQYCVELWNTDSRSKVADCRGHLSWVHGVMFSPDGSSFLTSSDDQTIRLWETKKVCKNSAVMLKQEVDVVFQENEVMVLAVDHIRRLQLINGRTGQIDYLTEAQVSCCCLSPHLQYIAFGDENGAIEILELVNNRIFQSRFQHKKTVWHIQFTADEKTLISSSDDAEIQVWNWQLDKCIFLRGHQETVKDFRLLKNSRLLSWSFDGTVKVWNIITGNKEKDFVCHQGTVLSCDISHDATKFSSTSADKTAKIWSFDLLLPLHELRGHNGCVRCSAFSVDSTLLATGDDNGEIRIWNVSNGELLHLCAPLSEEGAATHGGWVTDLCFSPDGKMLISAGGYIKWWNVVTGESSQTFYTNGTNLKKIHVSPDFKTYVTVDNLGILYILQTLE
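Material: biochemical Apaf-1 apoptosome reconstitution; Medium: 20 mM HEPES buffer, pH 7.5, containing CHAPS and BSA; Reagent: dATP, cytochrome c, and (Z-DEVD)2-Rh110 caspase-3 substrate; Times: 30 min preincubation, 50 min reaction, room temperature; Signal: Rh110 fluorescence, excitation 480 nm, emission 540 nm; Measure: Caspase-3 activity via Apaf-1.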
Rh110 interf act – Rh110 fluorescence interference by putative Apaf-1 activators, confirmation, artefact control for Apaf-1 activator project, biochemical, 20 µM | shares compounds with Apaf-1 act | quenched caspase reaction, Ex480/Em540 | fluorescence interference (activity change), % at 20 µM, hits read low | 980 tested, under 10 active | AID 504616, 2011;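 active = mean activity change at or below -40% when tested at 20 µM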
Apaf-1 act conf2 – Apaf-1 activators, single-dose retest, confirmation, biochemical, fluorescence, DEVD-Rh110, 20 µM; shares compounds with Apaf-1 act; reconstituted apoptosome caspase-3 activity; hits give low values; activity change, negative = activation, % at 20 µM; actives 5% (n = 980);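 active = mean activity change at or below -40%, meaning activation of 40% or more, at 20 µM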
The depositor's hits bear a star.

SMILES	Apaf-1 act	others
NC(N)=N/N=C/c1ccc(N(c2ccccc2)c2ccccc2)cc1	61
O=c1cc(C2CCNCC2)[nH][nH]1	58
COC(=O)C1=C(c2cccc(OCc3ccccc3)c2)C[C@@H]2CC[C@H]1N2C(=O)NC1CCN(Cc2ccccc2)CC1	48
C=CCn1c(O)c(C(C)=Nc2ccc(C(=O)O)cc2)c(=O)[nH]c1=O	-77*	Rh110 interf act=-2;Apaf-1 act conf2=12
CN[C@H]1C[C@H]2O[C@@](C)([C@H]1OC)n1c3ccccc3c3c4c(c5c6ccccc6n2c5c31)C(=O)NC4	51
O=[N+]([O-])c1ccc(NCc2ccc(Cl)cc2)c2ccncc12	79
CCC(C)NC(=O)c1c(N)n(CCCOC)c2nc3ccccc3nc12 (configuration not stated)	91
CC(Cc1ccccc1)NC(=O)NC(C)Cc1ccccc1 (configuration not stated)	-182*	Rh110 interf act=-8;Apaf-1 act conf2=5
CCOc1ccc(Cl)cc1CNCCc1ccc(F)cc1	-44*	Rh110 interf act=-1;Apaf-1 act conf2=11
Ic1ccccc1CN[C@@H]1C2CCN(CC2)[C@@H]1C(c1ccccc1)c1ccccc1	50
CNCCc1nc(N)n[nH]1	-74*	Rh110 interf act=4;Apaf-1 act conf2=12
CC(C)CCNC(=O)c1c(N)n(CC2CCCO2)c2nc3ccccc3nc12 (configuration not stated)	91
C[C@]12CC[C@H](OS(=O)(=O)O)CC1=CC[C@@H]1[C@@H]2CC[C@]2(C)C(=O)CC[C@@H]12	5
COCCCn1c(N)c(C(=O)Nc2ccccc2)c2nc3ccccc3nc21	51
Cc1[nH]n(-c2ccccc2)c(=O)c1C(c1ccc([N+](=O)[O-])cc1)c1c(C)[nH]n(-c2ccccc2)c1=O	79
CCCCCn1c(NC(=O)c2ccco2)c(C(=O)OCC)c2nc3ccccc3nc21	92
COC(=O)C1=C(c2ccc(F)cc2OCc2ccccc2)C[C@@H]2CC[C@H]1N2C(=O)NC1CCN(Cc2ccccc2)CC1	53
CCN(CC)c1ccc(N=Cc2c(O)n(-c3cc(OC)ccc3OC)c(=O)[nH]c2=O)cc1	48
CNc1ccc2nc3ccccc3[n+](C)c2c1	89
C=CCN1C(=O)NC(=O)C(Cc2ccc(OC)c(OC)c2)C1=O (configuration not stated)	-549*	Rh110 interf act=6;Apaf-1 act conf2=15
N=c1n(CCO)c2ccccc2n1Cc1ccccc1	-113*	Rh110 interf act=8;Apaf-1 act conf2=11
c1ccc(-c2[nH]c[n+](CC3CO3)c2-c2ccccc2)cc1 (configuration not stated)	51
CC(C)CC(N(C)C)C1(c2ccc(Cl)cc2)CCC1 (configuration not stated)	5
CCCNC1=C(C)C(=O)C2=C(C1=O)C(COC(N)=O)[C@]1(OC)C3NC3CN21 (some centres not stated)	57
c1cncc(C2Nc3cccc4cccc(c34)N2)c1	42
SMILES	Apaf-1 act	others
CCCCn1c(NC(=O)c2ccc(Br)o2)c(C(=O)OCC)c2nc3ccccc3nc21	79
COCCNC(=O)c1c(NC(=O)c2ccc(Br)o2)n(Cc2ccccc2)c2nc3ccccc3nc12	67
Cc1ccc(-c2ccc(=O)n(CCC(=O)N3CCC4(CC3)OCCO4)n2)cc1	-49*	Rh110 interf act=2;Apaf-1 act conf2=11
NCCc1ccc(OCc2ccccc2)c(OCc2ccccc2)c1	46
Nc1cncc(C(=O)O)c1	41
O=c1[nH]c2ccccc2n1C1CCN(CCCC(c2ccc(F)cc2)c2ccc(F)cc2)CC1	56
O=[N+]([O-])c1ccc(NCCCN2CCOCC2)c2ncccc12	40
COc1cc2c3c(c1OC)Oc1ccc(cc1)C[C@H]1c4c(cc(OC)c(OC)c4Oc4ccc(cc4)C[C@@H]3N(C)CC2)CCN1C	45
c1ccc(CCCN2CCN(CCOC(c3ccccc3)c3ccccc3)CC2)cc1	51
CCOC(=O)c1c(NS(=O)(=O)c2ccccc2)n(CCCOC)c2nc3ccccc3nc12	96
CCCCCCCCCCCCCCCC[N+](C)(C)C	85
COCCCn1c(N)c(C(=O)Nc2sc3c(c2C(=O)OC)CCCC3)c2nc3ccccc3nc21	90
NS(=O)(=O)c1ccc(N=Nc2c(O)[nH]c(=S)[nH]c2=O)cc1	-138*	Rh110 interf act=4;Apaf-1 act conf2=4
